Rows were chosen to be rich in hits. Some 0.75% of all compounds tested hit in one or more screens of this group.
NCF1 inh = blocks human p47phox regulatory protein of NADPH oxidases; p47phox/p22phox peptide binding, fluorescence polarization, 2 h; inhibition, % at 24.7 µM; 220,000 tested, 0.53% active;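 active = inhibition above about 30%, limit read from the data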;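 also: 0% = p47phox with labelled peptide and 100% = labelled peptide alone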
Tb hexokinase = T. brucei hexokinase 1 inhibition. recombinant TbHK1, G6PDH-coupled NADH A340. inhibition, % at 10 µM. 220,000 tested, 0.11% active. AID 1430;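 active = inhibition of 50% or more in the single-dose primary screen; inactive = inhibition below 50%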
Rad51 HR inh = Rad51 (human) homologous recombination inhibition | hRad51 DNA strand exchange, fluorescence dequenching | inhibition, % at 10 µM | 200,000 tested, 0.085% active | AID 1385;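 active = inhibition above 40% at the single screening dose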;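 also: 0% = DMSO control wells and 100% = blanks with heterologous ssDNA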
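Material: human Rad51–ssDNA filaments; Probe or stimulus: labelled 47-mer dsDNA for strand exchange; Doses: single 10 µM dose; Incubation: 37 °C 15-min filament assembly, 30-min compound preincubation, 15-min exchange; Technique: FRET fluorescence dequenching, excitation 485 nm, emission 520 nm; Measure: Fluorescence-based percent inhibition, control- and blank-normalised; Benchmarks: plate control and blank wells.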
Mdm2 ligase inh = Mdm2 E3 ligase (human) inhibition | Q00987 | cell-based MDM2 ubiquitination luciferase reporter, 2 h; 0 = plate control, 100 = twice control, blank-subtracted | signal enhancement, % at 5 µM | 210,000 tested, 0.11% active | AID 1230;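 active = signal enhancement of 30% or more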;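 also: luminescence tracks abundance of the self-degrading MDM2-luciferase fusion protein; higher signal means inhibition of MDM2 E3 ligase activity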
Target sequence (Q00987 whole entry, looked up, the tested form may be a part): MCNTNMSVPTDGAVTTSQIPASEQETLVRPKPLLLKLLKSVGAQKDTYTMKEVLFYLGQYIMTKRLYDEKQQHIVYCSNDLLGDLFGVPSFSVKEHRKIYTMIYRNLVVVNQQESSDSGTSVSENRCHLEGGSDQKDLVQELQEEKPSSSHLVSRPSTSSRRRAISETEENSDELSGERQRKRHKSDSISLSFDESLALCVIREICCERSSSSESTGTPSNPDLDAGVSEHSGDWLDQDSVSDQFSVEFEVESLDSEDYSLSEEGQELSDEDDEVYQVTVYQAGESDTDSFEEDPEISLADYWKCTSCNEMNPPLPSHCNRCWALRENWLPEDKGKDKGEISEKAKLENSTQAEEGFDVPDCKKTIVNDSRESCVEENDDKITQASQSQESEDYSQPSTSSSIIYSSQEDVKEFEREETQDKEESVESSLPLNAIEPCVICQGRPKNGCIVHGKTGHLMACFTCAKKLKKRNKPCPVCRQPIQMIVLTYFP
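Timing – 2 h compound exposure at 37 °C · Assay system – mammalian cells stably expressing self-ubiquitinating, self-degrading MDM2 E3–luciferase fusion · Amount – 2000 cells seeded into each well · Measure – % luminescence enhancement versus blank-corrected plate control mean · Measured by – SteadyLite luminescence, 15 min reagent step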
* hit, by the source's call; . = not tested or not shown.

SMILES	NCF1 inh	Tb hexokinase	Rad51 HR inh	Mdm2 ligase inh
Clc1ccccc1Cc1noc(CN2CCN(c3cnccn3)CC2)n1	32*	-23	.	-17
COc1ccc(CN2C=C3C(=O)C(C)(OC(=O)C4CCCC4)C(=O)C=C3C=C2c2ccsc2)cc1 (stereo not drawn)	-7	-13	-7	9
O=C1ON=C(c2ccccc2)/C1=C/c1ccc(-c2ccccc2[N+](=O)[O-])o1	142*	29	4	0
COc1ccc(S(=O)(=O)NNC(=O)c2ccc(-n3c(C)ccc3C)cc2)cc1	-56	-4	2	-8
CCN(C(=O)c1ccc(NC(C)=O)cc1)c1ccccc1	55*	-7	-1	-21
O=C(CN1C(=O)S/C(=C\C=C\c2ccccc2)C1=O)N1CCOCC1	-8	-38	.	-3
COc1ccc(S(=O)(=O)NN(C)c2ncc(C(F)(F)F)cc2Cl)cc1	-3	-1	-12	36*
CC1(C)C[C@H](O)[C@@]23C[C@@H](OC2=O)[C@]2(C)C(=CCC4[C@@]5(C)CC[C@H](O)C(C)(C)C5CC[C@]42C)[C@@H]3C1 (stereo partly drawn)	.	.	-7	.
COc1ccc(N(C(=O)Cn2nnc(-c3ccccc3F)n2)C(C(=O)NCC2CCCO2)c2ccc(Cl)cc2)cc1 (stereo not drawn)	5	17	3	10
COc1ccccc1/C(C)=N/NC(=S)NCc1ccccc1	-10	2	12	0
COc1ccc(OC(C)C(=O)Nc2ccccc2C(F)(F)F)cc1 (stereo not drawn)	-25	-1	8	262*
CN(C)c1nc(-c2cccs2)cc(C(F)(F)F)c1C#N	58*	-6	-9	-8
CCN1C(=O)C2C(c3ccc(O)c(OC)c3)NC(C)(C(=O)OC)C2C1=O (stereo not drawn)	38*	-8	0	-8
CCOC(=O)C1=C(Cc2ccc(C)cc2)C(=O)c2ccccc2C1=O	30	-3	4	-12
COc1ccc(N=Nc2ccc(O)c3ncccc23)cc1	6	-45	1	.
COc1ccc(OC)c(NC(=O)C2C3CCC(O3)C2C(=O)O)c1 (stereo not drawn)	53*	3	.	-5
C=CCn1c(C)nnc1SCC(=O)N1CCN(S(=O)(=O)c2ccccc2)CC1	-4	-1	.	.
CCCc1cc(=O)oc2cc(C)cc(O)c12	147*	-12	-2	-2
CCOC(=O)N1CCN(C(=O)C2CCCN(S(=O)(=O)c3cc(C)ccc3OC)C2)CC1 (stereo not drawn)	8	0	-9	79*
COc1ccc(-c2nsc(SCC(=O)Nc3ccc4c(c3)OCO4)n2)cc1	-10	-4	4	32*
COc1cccc(/C=N/NC(=O)C(=O)Nc2ccccc2OC(F)(F)C(F)F)c1O	-10	42	.	-7
O=C(CCC1CCCC1)Nc1ccc([N+](=O)[O-])cn1	0	-9	-18	10
FC(F)(F)c1cccc(NC(=S)Nc2cccc(NC(=S)Nc3cccc(C(F)(F)F)c3)n2)c1	-48	-20	0	-5
CC(=O)Nc1ccc(NC(=O)c2cc(C)nn2-c2ccccc2)cc1	-12	-3	-3	-1
COc1ccc(/C=N/N=C2/CC(C)(C)Cc3n[nH]c(=O)cc32)cc1	-1	-18	-68	21
SMILES	NCF1 inh	Tb hexokinase	Rad51 HR inh	Mdm2 ligase inh
CCc1ccccc1NC(=O)C1CC(c2ccc(F)cc2)=NO1 (stereo not drawn)	33*	3	-19	-11
COc1cc(NC(=O)C(C)C)ccc1NC(=O)c1ccco1	125*	-6	5	-1
COc1ccc(-c2nc(C(N)=O)c3[nH]c(=O)n(-c4cccc(Cl)c4)c3n2)cc1OC	37*	-26	.	-18
CC(C(=O)c1ccccc1)n1c(N2CCOCC2)nc2c1c(=O)n(C)c(=O)n2C (stereo not drawn)	55*	1	.	-18
Cc1cc(C(=O)Nc2cccc3ccccc23)n(-c2ccccc2)n1	7	-6	6	42*
COc1c(Cl)cc(Br)c(OC)c1C(=O)NC(=O)Nc1nc(C)cc(C)n1	16	1	25	-13
Cc1ccc(-c2nn(C)c(=O)c3ccccc23)cc1CNC(=O)Cn1nc(-c2ccccc2)c2ccccc2c1=O	41*	-6	.	-10
O=S(=O)(Nc1ccc(O)c(CN2CCCCC2)c1)c1ccccc1	-6	1	57*	-13
O=C(NNS(=O)(=O)c1ccccc1[N+](=O)[O-])c1ccc(O)cc1	42*	-8	4	1
O=C1CC(c2ccccc2)CC(O)=C1C=NCc1ccccc1Cl (stereo not drawn)	-5	0	.	-2
COCCn1c(-c2ccc(-c3ccc([N+](=O)[O-])cc3Br)o2)nc2c1c(=O)[nH]c(=O)n2CC(C)C	-38	-6	-37	-7
COC(=O)C1=NNC2(C)C(=O)N(c3ccc(C)cc3)C(=O)C12 (stereo not drawn)	-13	1	0	6
Cc1ccc(S(=O)(=O)N2CCSC2=Nc2ccccc2)cc1	-1	-12	-39	.
CCc1ccnc(NS(=O)(=O)c2ccc3c(c2)CCO3)c1	-11	6	.	-14
O=C1CN(CC(=O)Nc2cccc(Cl)c2Cl)c2ccccc2N1	37*	-2	-9	-17
Cc1cc(C(=O)CN2C(=O)NC3(CCCCC3)C2=O)c(C)n1-c1ccc2c(c1)OCO2	-10	0	5	-8
Cn1c(O)c(N=NC(=O)c2cc(-c3cccs3)nc3ccccc23)c2ccccc21	-12	-22	0	-14
COC(=O)c1cc2n3ccccc3c(C)c(-c3ccccc3)c-2c1C(=O)OC	53*	-47	-8	-8
CC(C)=NNC(=O)C1=NNC(=O)C1	-11	-8	-1	-8
Cc1cc(NC(=O)Nc2ccc(Cl)c(Cl)c2)n(-c2ccccc2)n1	-12	-1	8	-91
OCCCCNc1cccc2ccccc12	42*	-4	1	-8
COc1cc(C)c(S(=O)(=O)NCc2ccc3c(c2)OCO3)cc1C	-14	11	4	-3
Cc1ccc(S(=O)(=O)NNC(=O)c2sc3nc(C)cc(C)c3c2-n2cccc2)cc1	-29	-1	1	-16
O=C(CSc1nnc2scc(-c3ccccc3)n12)Nc1nsc(-c2ccccc2)n1	45*	11	-4	-13
COCC1=C(C(=O)OC)C(c2ccco2)n2ncnc2N1 (stereo not drawn)	9	-6	19	-78
SMILES	NCF1 inh	Tb hexokinase	Rad51 HR inh	Mdm2 ligase inh
Cc1cc(Br)ccc1OCCCCN1CCCCC1	48*	4	3	1
CC(=O)N1CC(=O)N(Cc2ccccc2)/C(=C/c2ccccc2)C1=O	134*	-3	-9	-5
COc1ccc(OC)c(C2C(C(=O)c3ccccc3)=C(C)Nc3nc4ccccc4n32)c1 (stereo not drawn)	-10	0	.	.
CC1(OC(=O)C2CCCC2)C(=O)C=C2C=C(c3ccsc3)N(CCCCO)C=C2C1=O (stereo not drawn)	30*	-37	3	-3
O=C1CC(c2cccc(Cl)c2)CC(O)=C1C=NC1CCCC1 (stereo not drawn)	-9	3	-24	32*
COc1ccc(-c2cn[nH]c2-c2ccc(OCc3ccc([N+](=O)[O-])cc3)cc2O)cc1	35*	2	-1	-10
CCN(C(=O)CSc1nc2ccccc2c(=O)n1-c1cccc(C)c1)C1CCS(=O)(=O)C1 (stereo not drawn)	-17	-4	-190	63*
CCCC(=O)Nc1cc(C)c(NC(=O)C23CC4CC(CC(C4)C2)C3)cn1	-4	-4	-3	0

Assay outcomes from PubChem BioAssay.
